Consider 20 molecules from ChEMBL document CHEMBL1136810, “Design and synthesis of plasmepsin I and plasmepsin II inhibitors with activity in Plasmodium falciparum-infected cultured human erythrocytes” (J Med Chem, 2003).

The structures appear in SMILES notation. A value given as a limit tells only on which side of the number the result lay.

For orientation: inhibition means how much of the control response was suppressed. The term Ki denotes the dissociation constant of the complex between target and ligand, obtained from inhibition or displacement. Higher therefore signals a looser hold on the target. What is called Papp is a coefficient for how fast a substance crosses the barrier.

The test system of assay [1] is Plasmodium falciparum. The assay can be described thus: Percent inhibition of Plasmodium falciparum in red blood cells at 5 uM. The format is functional.
In the next assay the target is Plasmepsin II (Plasmodium falciparum, UniProt P46925). Briefly: Binding affinity for Plasmodium falciparum plasmepsin-2. The procedure, abridged:
(§1)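 Fluorogenic protease assay in 100 mM sodium acetate pH 4.5 with 10% glycerol and 0.01% Tween 20. Pro-Plm II at 3 nM had its pro-sequence removed by 40 min preincubation at room temperature. Plm I was matched to similar activity. Pro-cathepsin D at 50 ng/mL was activated 20 min at 37 °C. Inhibitors in DMSO (1% final) were added before 3 μM DABCYL/EDANS peptide substrate. Fluorescence rise was read over 10 min. IC50 came from a competitive-isotherm fit and was converted to Ki using Km.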

A further assay has as its target Cathepsin D (Homo sapiens, UniProt P07339). Briefly: In vitro binding affinity for human cathepsin D. The procedure, abridged: as §1
Another assay deals with Plasmepsin I (Plasmodium falciparum, UniProt P39898). Briefly: Binding affinity for Plasmodium falciparum plasmepsin-1. The procedure, abridged:
as §1

In assay [2] the test system is Plasmodium falciparum. Briefly: Percent inhibition against Plasmodium falciparum infected red blood cells at 5 uM. The format is functional.
The test system of the next assay is Caco-2. Briefly: Permeability in Caco-2 cells was determined. As to conditions: Homo sapiens. The format is functional, cell-based. In general terms: Caco-2 cells form a polarised layer with tight junctions and transporters.
The test system of assay [3] is Plasmodium falciparum. Briefly: Percent inhibition of Plasmodium falciparum in erythrocytes at 5 uM. The format is functional.
For assay [4], the system named is Plasmodium falciparum. Briefly: Effective dose against Plasmodium falciparum in red blood cells. The format is functional. As to conditions: read-out: ED50 (the source's name).

Plasmepsin II, sequence (P46925 whole entry): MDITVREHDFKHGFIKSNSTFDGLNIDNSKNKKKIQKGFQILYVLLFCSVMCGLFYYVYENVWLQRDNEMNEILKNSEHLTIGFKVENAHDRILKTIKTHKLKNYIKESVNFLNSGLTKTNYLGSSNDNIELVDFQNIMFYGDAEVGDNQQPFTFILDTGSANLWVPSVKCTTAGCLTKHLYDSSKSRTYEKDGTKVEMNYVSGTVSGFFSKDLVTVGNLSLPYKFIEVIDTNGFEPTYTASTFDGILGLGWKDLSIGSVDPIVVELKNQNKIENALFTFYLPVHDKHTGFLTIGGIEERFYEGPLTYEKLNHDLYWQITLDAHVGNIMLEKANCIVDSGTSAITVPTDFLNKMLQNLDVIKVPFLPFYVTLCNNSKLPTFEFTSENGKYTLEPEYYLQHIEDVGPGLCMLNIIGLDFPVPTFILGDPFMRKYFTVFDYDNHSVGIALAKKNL
Cathepsin D, sequence (P07339 65-162 limits assumed): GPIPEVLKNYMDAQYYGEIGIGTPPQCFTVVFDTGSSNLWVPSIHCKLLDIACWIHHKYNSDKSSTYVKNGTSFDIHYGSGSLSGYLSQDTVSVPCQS
Cathepsin D, sequence (P07339 169-412 limits assumed): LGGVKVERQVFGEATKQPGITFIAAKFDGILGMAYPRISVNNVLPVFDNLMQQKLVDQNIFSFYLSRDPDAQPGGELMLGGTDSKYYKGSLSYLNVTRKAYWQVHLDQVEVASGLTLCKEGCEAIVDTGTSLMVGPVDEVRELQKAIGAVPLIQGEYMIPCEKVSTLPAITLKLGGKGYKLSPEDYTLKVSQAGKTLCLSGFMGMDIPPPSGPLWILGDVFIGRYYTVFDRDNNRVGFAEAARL
Plasmepsin I, sequence (P39898 whole entry): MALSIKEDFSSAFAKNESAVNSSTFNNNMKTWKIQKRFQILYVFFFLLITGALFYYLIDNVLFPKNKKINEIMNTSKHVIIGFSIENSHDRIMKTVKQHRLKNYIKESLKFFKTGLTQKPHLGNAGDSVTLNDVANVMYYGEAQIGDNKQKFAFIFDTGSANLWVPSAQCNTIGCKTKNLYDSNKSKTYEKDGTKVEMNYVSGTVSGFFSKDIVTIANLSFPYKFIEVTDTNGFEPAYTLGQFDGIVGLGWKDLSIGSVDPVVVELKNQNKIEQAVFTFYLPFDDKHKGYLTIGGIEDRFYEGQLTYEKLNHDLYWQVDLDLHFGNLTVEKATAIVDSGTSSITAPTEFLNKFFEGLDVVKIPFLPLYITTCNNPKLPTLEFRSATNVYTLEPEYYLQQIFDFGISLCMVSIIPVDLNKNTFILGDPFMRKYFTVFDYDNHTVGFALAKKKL

Turning to `CC(C)[C@H](NC(=O)c1ccccn1)C(=O)N[C@@H](Cc1ccccc1)[C@@H](O)CN[C@@H](Cc1cccc(-c2cccc(N)c2)c1)C(N)=O`, the inhibition at 5 µM in the assay with Plasmodium falciparum [1] was determined as 69%. Moreover, the inhibitory constant (Ki) at Plasmepsin II was 129 nM; at Cathepsin D, over 2000 nM; on Plasmepsin I it was 530 nM.
As to `Cc1ccc(-c2cccc(C[C@H](NC[C@H](O)[C@H](Cc3ccccc3)NC(=O)[C@@H](NC(=O)c3ccccn3)C(C)C)C(N)=O)c2)cc1`, the inhibition constant Ki was found to be 930 nM at Plasmepsin II, 1900 nM on Cathepsin D and 1100 nM on Plasmepsin I.
The corresponding values for `COc1ccccc1-c1cccc(C[C@H](NC[C@H](O)[C@H](Cc2ccccc2)NC(=O)[C@@H](NC(=O)c2ccccn2)C(C)C)C(N)=O)c1` are 1430 nM, over 2000 nM and 1300 nM.
`CC(C)C[C@H](NC[C@H](O)[C@H](Cc1ccccc1)NC(=O)c1ccccn1)C(N)=O`: the Ki on Plasmepsin II, at Cathepsin D and at Plasmepsin I was over 2000 nM in each case.
With `COc1ccccc1-c1ccc(C[C@H](NC[C@H](O)[C@H](Cc2ccccc2)NC(=O)[C@@H](NC(=O)c2ccccn2)C(C)C)C(N)=O)cc1`, the inhibitory constant (Ki) at Plasmepsin II amounted to 379 nM; on Plasmepsin I it was 437 nM.
For the molecule `CC(C)[C@H](NC(=O)c1ccccn1)C(=O)N[C@@H](Cc1ccccc1)[C@@H](O)CN1C(=O)NC(=O)[C@@H]1Cc1ccc(Br)cc1`, the results for the Ki at Plasmepsin II, on Cathepsin D and at Plasmepsin I were 1900 nM, over 2000 nM and over 2000 nM, respectively.
Regarding `CC(C)[C@H](NC(=O)c1ccccn1)C(=O)N[C@@H](Cc1ccccc1)[C@@H](O)CN[C@@H](C)C(N)=O`, the Ki on Plasmepsin II, on Cathepsin D and on Plasmepsin I was over 2000 nM throughout.
With `CC(C)[C@H](NC(=O)c1ccccn1)C(=O)N[C@@H](Cc1ccccc1)[C@@H](O)CN1C(=O)NC(=O)[C@@H]1Cc1ccc(-c2ccccc2)cc1`, the Ki on Plasmepsin II is 928 nM; at Cathepsin D, over 2000 nM; at Plasmepsin I it was 2050 nM.
Take `CC(C)C[C@H](NC[C@H](O)[C@H](Cc1ccccc1)NC(=O)[C@@H](NC(=O)c1ccccn1)C(C)C)C(N)=O`: the Ki at Cathepsin D was over 2800 nM.
For the molecule `CC(C)[C@H](NC(=O)c1ccccn1)C(=O)N[C@@H](Cc1ccccc1)[C@@H](O)CN[C@H](Cc1ccccc1)C(N)=O`, the inhibition constant (Ki) on Cathepsin D is over 2000 nM.
Consider `CC(C)[C@H](NC(=O)c1ccccn1)C(=O)N[C@@H](Cc1ccccc1)[C@@H](O)CN[C@@H](Cc1ccc(Br)cc1)C(N)=O`, for which the inhibition at 5 µM with Plasmodium falciparum [2] was 35%. In addition, the figures for the Ki at Plasmepsin II, on Cathepsin D and on Plasmepsin I were 540 nM, over 2000 nM and 98 nM, respectively.
In turn, `CC(C)[C@H](NC(=O)c1ccccn1)C(=O)N[C@@H](Cc1ccccc1)[C@@H](O)CN[C@@H](Cc1ccc(-c2ccccc2)cc1)C(N)=O` registered an apparent permeability coefficient (Papp) in the assay with Caco-2 of 10.3 ×10⁻⁶ cm/s. For the same molecule, the Ki on Plasmepsin II is 117 nM; at Cathepsin D it was over 2000 nM; on Plasmepsin I, 68 nM.
Turning to `CCCCNC(=O)C[C@H](O)[C@H](CC(C)C)NC(=O)[C@@H](NC(=O)Cc1ccc2ccccc2c1)C(C)CC` (stereo partly drawn), the Ki at Plasmepsin II was 50 nM; at Cathepsin D, 320 nM.
For `CC(C)[C@H](NC(=O)c1ccccn1)C(=O)N[C@@H](Cc1ccccc1)[C@@H](O)CN[C@@H](Cc1ccc(-c2cccc(N)c2)cc1)C(N)=O`, the inhibition at 5 µM in the assay with Plasmodium falciparum [3] turned out to be 77%. Besides, the inhibition constant Ki was 150 nM on Plasmepsin II and 63 nM at Plasmepsin I.
For `CC(C)[C@H](NC(=O)c1ccccn1)C(=O)N[C@@H](Cc1ccccc1)[C@@H](O)CN[C@@H](Cc1cccc(OS(=O)(=O)C(F)(F)F)c1)C(N)=O`, the inhibition constant (Ki) at Plasmepsin II was over 2000 nM; on Cathepsin D, 1700 nM; on Plasmepsin I, 469 nM.
As to `Cc1ccc(-c2ccc(C[C@H](NC[C@H](O)[C@H](Cc3ccccc3)NC(=O)[C@@H](NC(=O)c3ccccn3)C(C)C)C(N)=O)cc2)cc1`, the results for the inhibition constant Ki on Plasmepsin II and on Plasmepsin I were 121 nM and 115 nM, respectively. For the same molecule, the EC50 in the assay with Plasmodium falciparum [4] was determined as 1600 nM.
For `CC(C)[C@H](NC(=O)c1ccccn1)C(=O)N[C@@H](Cc1ccccc1)[C@@H](O)CN[C@H](C(N)=O)c1ccccc1`, the inhibition constant Ki at Plasmepsin II, on Cathepsin D and on Plasmepsin I was over 2000 nM in each case.
On to `CC(C)[C@H](NC(=O)c1ccccn1)C(=O)N[C@@H](Cc1ccccc1)[C@@H](O)CN[C@@H](Cc1ccccc1)C(N)=O`, for which the Ki at Cathepsin D is over 2800 nM.
On to `CC(C)[C@H](NC(=O)c1ccccn1)C(=O)N[C@@H](Cc1ccccc1)[C@@H](O)CN[C@@H](Cc1cccc(-c2ccccc2)c1)C(N)=O`, for which the Ki on Plasmepsin II came out at 579 nM; on Cathepsin D, 1600 nM; on Plasmepsin I, 1000 nM.
`CC(C)C[C@H](NC(=O)[C@H](C)NC(=O)C[C@H](O)[C@H](Cc1ccccc1)NC(=O)[C@@H](NC(=O)c1ccccn1)C(C)C)C(N)=O` registered an inhibition constant Ki on Plasmepsin II of 0.56 nM.
